Experimental data taken from ChEMBL document CHEMBL4673214, “Synthesis and antibacterial bioactivities of cationic deacetyl linezolid amphiphiles” (Eur J Med Chem, 2018).
In brackets after ≈: the same amount, converted by molar mass. Activity calls are given as the source filed them. The rule behind the calls is not given here.

Tests used:
Klebsiella pneumoniae [1] = assay: Antibacterial activity against carbapenem-resistant Klebsiella pneumoniae clinical isolate 8 assessed as reduction in bacterial growth incubated for 16 to 20 hrs by CLSI-based broth microdilution method; assay type: functional; conditions: time 16-20 hrs
Outline: (§1)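 Clinical isolates tested by broth microdilution in cation-adjusted Mueller-Hinton broth. Cultures grown 4-6 h (~10^8 CFU/mL) were diluted to ~10^6 CFU/mL and mixed 1:1 with compound serial dilutions made from 256 down to 0.5 µg/mL (pre-mixing). Plates held at 37 °C for 16-20 h, then read for growth. Each concentration run in duplicate, whole experiment at least twice.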

Staphylococcus aureus [2] = assay: Antibacterial activity against methicillin-resistant Staphylococcus aureus clinical isolate 5 assessed as reduction in bacterial growth incubated for 16 to 20 hrs by CLSI-based broth microdilution method; assay type: functional; conditions: time 16-20 hrs; outline: as §1
Klebsiella pneumoniae [3] = assay: Antibacterial activity against carbapenem-resistant Klebsiella pneumoniae clinical isolate 3 assessed as reduction in bacterial growth incubated for 16 to 20 hrs by CLSI-based broth microdilution method; assay type: functional; conditions: time 16-20 hrs; outline: as §1
Escherichia coli = assay: Antibacterial activity against Escherichia coli ATCC 25922 assessed as reduction in bacterial growth incubated 16 to 20 hrs by CLSI-based broth microdilution method; assay type: functional; conditions: time 16-20 hrs
Outline: (§2)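 Broth microdilution following CLSI, in cation-adjusted Mueller-Hinton broth. Inoculum from a 4-6 h culture (~10^8 CFU/mL), diluted to ~10^6 CFU/mL. Water stocks were serially diluted in MHB (256 to 0.5 µg/mL) and mixed 1:1 with the inoculum. Plates ran 16-20 h at 37 °C. MIC was read visually. Each concentration was tested in duplicate, and the experiment was repeated at least twice.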

Klebsiella pneumoniae [4] = assay: Antibacterial activity against carbapenem-resistant Klebsiella pneumoniae clinical isolate 5 assessed as reduction in bacterial growth incubated for 16 to 20 hrs by CLSI-based broth microdilution method; assay type: functional; conditions: time 16-20 hrs; outline: as §1
Staphylococcus aureus [5] = assay: Antibacterial activity against methicillin-resistant Staphylococcus aureus clinical isolate 9 assessed as reduction in bacterial growth incubated for 16 to 20 hrs by CLSI-based broth microdilution method; assay type: functional; conditions: time 16-20 hrs; outline: as §1
Staphylococcus aureus [6] = assay: Antibacterial activity against methicillin-resistant Staphylococcus aureus clinical isolate 2 assessed as reduction in bacterial growth incubated for 16 to 20 hrs by CLSI-based broth microdilution method; assay type: functional; conditions: time 16-20 hrs; outline: as §1
Klebsiella pneumoniae [7] = assay: Antibacterial activity against carbapenem-resistant Klebsiella pneumoniae clinical isolate 9 assessed as reduction in bacterial growth incubated for 16 to 20 hrs by CLSI-based broth microdilution method; assay type: functional; conditions: time 16-20 hrs; outline: as §1
Staphylococcus aureus [8] = assay: Antibacterial activity against methicillin-resistant Staphylococcus aureus clinical isolate 1 assessed as reduction in bacterial growth incubated for 16 to 20 hrs by CLSI-based broth microdilution method; assay type: functional; conditions: time 16-20 hrs; outline: as §1
Enterobacteriaceae [9] = assay: Antibacterial activity against NDM1 producing carbapenem-resistant Enterobacteriaceae clinical isolate 7 assessed as reduction in bacterial growth incubated for 16 to 20 hrs by CLSI-based broth microdilution method; assay type: functional; conditions: time 16-20 hrs; outline: as §1
Klebsiella pneumoniae [10] = assay: Antibacterial activity against carbapenem-resistant Klebsiella pneumoniae clinical isolate 4 assessed as reduction in bacterial growth incubated for 16 to 20 hrs by CLSI-based broth microdilution method; assay type: functional; conditions: time 16-20 hrs; outline: as §1
Cell membrane [11] = assay: Induction of cytoplasmic membrane depolarization in Staphylococcus aureus ATCC 29213 at 20 ug/ml measured for 12 mins by DiSC35 dye-based fluorescence assay; assay type: subcellular; conditions: dose 20.0 µg/ml
Outline: (§3)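 Mid-log bacteria were washed and resuspended at ~10^8 CFU/mL: S. aureus in PBS, E. coli in 5 mM HEPES/5 mM glucose/100 mM KCl (1:1:1). Cells were loaded with diSC35 (10 µM stock) for 30 min (S. aureus) or 40 min (E. coli, plus EDTA). Fluorescence (ex 622/em 670 nm) was read for an 8 min baseline, then every 2 min for 12 min after compound at 20 µg/mL final. Water served as control.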

Enterobacteriaceae [12] = assay: Antibacterial activity against NDM1 producing carbapenem-resistant Enterobacteriaceae clinical isolate 4 assessed as reduction in bacterial growth incubated for 16 to 20 hrs by CLSI-based broth microdilution method; assay type: functional; conditions: time 16-20 hrs; outline: as §1
Cell membrane [13] = assay: Induction of outer membrane permeabilization in Escherichia coli ATCC 25922 at 20 ug/ml measured for 12 mins by NPN dye based fluorescence assay; conditions: dose 20.0 µg/ml
Outline: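 Mid-log E. coli in HEPES/glucose/KCl at ~10^8 CFU/mL was preincubated 40 min with N-phenylnaphthylamine (10 µM stock). Fluorescence (ex 350/em 420 nm) was read for an 8 min baseline, then every 2 min for 12 min after compound at 20 µg/mL final. Water served as control.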

Enterobacteriaceae [14] = assay: Antibacterial activity against NDM1 producing carbapenem-resistant Enterobacteriaceae clinical isolate 8 assessed as reduction in bacterial growth incubated for 16 to 20 hrs by CLSI-based broth microdilution method; assay type: functional; conditions: time 16-20 hrs; outline: as §1
Enterobacteriaceae [15] = assay: Antibacterial activity against NDM1 producing carbapenem-resistant Enterobacteriaceae clinical isolate 9 assessed as reduction in bacterial growth incubated for 16 to 20 hrs by CLSI-based broth microdilution method; assay type: functional; conditions: time 16-20 hrs; outline: as §1
Enterobacteriaceae [16] = assay: Antibacterial activity against NDM1 producing carbapenem-resistant Enterobacteriaceae clinical isolate 2 assessed as reduction in bacterial growth incubated for 16 to 20 hrs by CLSI-based broth microdilution method; assay type: functional; conditions: time 16-20 hrs; outline: as §1
Cell membrane [17] = assay: Induction of cytoplasmic membrane depolarization in Escherichia coli ATCC 25922 at 20 ug/ml measured for 12 mins by DiSC35 dye-based fluorescence assay; assay type: subcellular; conditions: dose 20.0 µg/ml; outline: as §3
Enterobacteriaceae [18] = assay: Antibacterial activity against NDM1 producing carbapenem-resistant Enterobacteriaceae clinical isolate 1 assessed as reduction in bacterial growth incubated for 16 to 20 hrs by CLSI-based broth microdilution method; assay type: functional; conditions: time 16-20 hrs; outline: as §1
Enterobacteriaceae [19] = assay: Antibacterial activity against NDM1 producing carbapenem-resistant Enterobacteriaceae clinical isolate 6 assessed as reduction in bacterial growth incubated for 16 to 20 hrs by CLSI-based broth microdilution method; assay type: functional; conditions: time 16-20 hrs; outline: as §1
Cell membrane [20] = assay: Induction of inner membrane permeabilization in Staphylococcus aureus ATCC 29213 at 20 ug/ml measured for 12 mins by propidium iodide staining based fluorescence microscopic analysis; conditions: dose 20.0 µg/ml
Outline: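 Mid-log bacteria were washed and resuspended at ~10^8 CFU/mL and preincubated with propidium iodide (10 µM stock) for 30 min (S. aureus) or 40 min (E. coli). Fluorescence (ex 535/em 617 nm) was read on a plate for an 8 min baseline, then every 2 min for 12 min after compound at 20 µg/mL final. Water served as control.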

Staphylococcus aureus [21] = assay: Antibacterial activity against methicillin-resistant Staphylococcus aureus clinical isolate 7 assessed as reduction in bacterial growth incubated for 16 to 20 hrs by CLSI-based broth microdilution method; assay type: functional; conditions: time 16-20 hrs; outline: as §1
Staphylococcus aureus [22] = assay: Antibacterial activity against methicillin-resistant Staphylococcus aureus clinical isolate 10 assessed as reduction in bacterial growth incubated for 16 to 20 hrs by CLSI-based broth microdilution method; assay type: functional; conditions: time 16-20 hrs; outline: as §1
Enterococcus faecalis = assay: Antibacterial activity against Enterococcus faecalis ATCC 29212 assessed as reduction in bacterial growth incubated 16 to 20 hrs by CLSI-based broth microdilution method; assay type: functional; conditions: time 16-20 hrs; outline: as §2
Klebsiella pneumoniae [23] = assay: Antibacterial activity against carbapenem-resistant Klebsiella pneumoniae clinical isolate 2 assessed as reduction in bacterial growth incubated for 16 to 20 hrs by CLSI-based broth microdilution method; assay type: functional; conditions: time 16-20 hrs; outline: as §1
Staphylococcus aureus [24] = assay: Antibacterial activity against methicillin-resistant Staphylococcus aureus clinical isolate 3 assessed as reduction in bacterial growth incubated for 16 to 20 hrs by CLSI-based broth microdilution method; assay type: functional; conditions: time 16-20 hrs; outline: as §1
Salmonella enterica = assay: Antibacterial activity against Salmonella enterica ATCC 8387 assessed as reduction in bacterial growth incubated for 16 to 20 hrs by CLSI-based broth microdilution method; assay type: functional; conditions: time 16-20 hrs; outline: as §2

| SMILES | MIC (Klebsiella pneumoniae [1]) [µg/mL] | MIC (Staphylococcus aureus [2]) [µg/mL] | MIC (Klebsiella pneumoniae [3]) [µg/mL] | MIC (Escherichia coli) [µg/mL] | MIC (Klebsiella pneumoniae [4]) [µg/mL] | MIC (Staphylococcus aureus [5]) [µg/mL] | MIC (Staphylococcus aureus [6]) [µg/mL] | MIC (Klebsiella pneumoniae [7]) [µg/mL] | MIC (Staphylococcus aureus [8]) [µg/mL] | MIC (Enterobacteriaceae [9]) [µg/mL] | MIC (Klebsiella pneumoniae [10]) [µg/mL] | Activity (Cell membrane [11]) | MIC (Enterobacteriaceae [12]) [µg/mL] | Activity (Cell membrane [13]) | MIC (Enterobacteriaceae [14]) [µg/mL] | MIC (Enterobacteriaceae [15]) [µg/mL] | MIC (Enterobacteriaceae [16]) [µg/mL] | Activity (Cell membrane [17]) | MIC (Enterobacteriaceae [18]) [µg/mL] | MIC (Enterobacteriaceae [19]) [µg/mL] | also measured |
| --- | --- | --- | --- | --- | --- | --- | --- | --- | --- | --- | --- | --- | --- | --- | --- | --- | --- | --- | --- | --- | --- |
| C[C@@H](O)[C@H]1C(=O)N2C(C(=O)O)=C(S[C@@H]3CN[C@H](C(=O)N(C)C)C3)[C@H](C)[C@H]12 [MEROPENEM] | 32 (≈ 83.4 µM) | 64 (≈ 167 µM) | 2 (≈ 5.22 µM) | < 0.125 | 32 (≈ 83.4 µM) | 64 (≈ 167 µM) | 64 (≈ 167 µM) | > 64 | 64 (≈ 167 µM) | 64 (≈ 167 µM) | 32 (≈ 83.4 µM) | inactive | 64 (≈ 167 µM) | inactive | > 64 | > 64 | 16 (≈ 41.7 µM) | inactive | 32 (≈ 83.4 µM) | 2 (≈ 5.22 µM) | Activity (Cell membrane [20]): inactive; MIC (Staphylococcus aureus [21]): 64 µg/mL (≈ 167 µM); MIC (Staphylococcus aureus [22]): 32 µg/mL (≈ 83.4 µM); MIC (Enterococcus faecalis): 4 µg/mL (≈ 10.4 µM); MIC (Klebsiella pneumoniae [23]): > 64 µg/mL; MIC (Staphylococcus aureus [24]): 32 µg/mL (≈ 83.4 µM); MIC (Salmonella enterica): < 0.125 µg/mL |
| CCCCCCCCCCCN(C[C@H]1CN(c2ccc(N3CCOCC3)c(F)c2)C(=O)O1)C(=O)[C@@H](N)CCCCN.Cl.Cl | 16 | 4 | 16 | 8 | 16 | 4 | 4 | 16 | 4 | 16 | 16 | Active | 16 | inactive | 16 | 16 | > 64 | Active | > 64 | 16 | Activity (Cell membrane [20]): Active; MIC (Staphylococcus aureus [21]): 2 µg/mL; MIC (Staphylococcus aureus [22]): 4 µg/mL; MIC (Enterococcus faecalis): 4 µg/mL; MIC (Klebsiella pneumoniae [23]): 16 µg/mL; MIC (Staphylococcus aureus [24]): 2 µg/mL; MIC (Salmonella enterica): 16 µg/mL |
